Experimental data published in ChEMBL document CHEMBL4402601, “Discovery of a Silicon-Containing Pan-Genotype Hepatitis C Virus NS5A Inhibitor” (J Med Chem, 2020).
pEC50: −log10 of the molar value.

What was measured:
[1] = Drug distribution in mouse liver at 10 mg/kg, po incubated for 0.5 hrs by UPLC-MS/MS analysis; type: ADME, organism-based; conditions: read-out: Drug uptake
Summary of the method: (§1)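 Oral dosing in mice and rats; compound measured in plasma and liver by UPLC-MS/MS at each time point, n = 3 (mean ± SD). LPR is mean liver concentration divided by mean plasma concentration.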

[2] = Ratio of drug distribution in rat liver to drug distribution in rat plasma measured after 3 hrs by UPLC-MS/MS analysis; type: ADME, cell-free; summary of the method: as §1
[3] = Drug distribution in mouse liver at 10 mg/kg, po incubated for 24 hrs by UPLC-MS/MS analysis; type: ADME, organism-based; conditions: read-out: Drug uptake; summary of the method: as §1
[4] = tested on: Hepatitis C virus; assay: Antiviral activity against Hepatitis C virus subtype 1a H77 subgenomic replicon expressing NS5A Y93N mutant infected in human HuH7 cells assessed as reduction in viral replication incubated for 3 days by luciferase reporter gene assay; type: functional, organism-based, Hepacivirus hominis; conditions: subtype 1a H77, Huh-7, 72 h
Summary of the method: (§2)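 NS5A resistance-associated variants introduced into GT1a-H77 or GT1b-Con1 replicons. In transient assays, each variant replicon was electroporated into a Huh-7-derived cell line. Inhibition measured as drop in luciferase signal. Percent inhibition computed per concentration; EC50 from 4-parameter logistic nonlinear fit. Fold resistance is variant EC50 relative to the matching reference replicon.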

[5] = Cytotoxicity against human HuH7 cells assessed as reduction in cell viability incubated for 3 days by luciferase reporter gene assay; type: cell-based, Huh-7
[6] = Oral bioavailability in mouse at 10 mg/kg by UPLC-MS/MS analysis; type: ADME, organism-based; conditions: in vivo
Summary of the method: (§3)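 Overnight-fasted mice given a single 10 mg/kg oral dose in 2:2:96 (v/v) alcohol : Tween 80 : glucose injection. Plasma levels by UPLC-MS/MS. Bioavailability derived against a 2 mg/kg iv arm using the same formulation diluted 2.5 times with 10% glucose injection.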

[7] = tested on: Hepatitis C virus; assay: Antiviral activity against Hepatitis C virus subtype 1b Con1 replicon expressing NS5A L31V mutant infected in human HuH7 cells assessed as reduction in viral replication incubated for 3 days by luciferase reporter gene assay; type: functional, organism-based, Hepacivirus hominis; conditions: subtype 1b Con1, Huh-7, 72 h; summary of the method: as §2
[8] = Half life in mouse at 10 mg/kg, po by UPLC-MS/MS analysis; type: ADME, organism-based; conditions: in vivo; summary of the method: as §3
[9] = tested on: Hepatitis C virus; assay: Resistance index, ratio of EC50 for Hepatitis C virus subtype 1a H77 subgenomic replicon expressing NS5A M28T mutant infected in human HuH7 cells to EC50 for Hepatitis C virus subtype 1a H77 subgenomic replicon expressing NS5A infected in human HuH7 cells; type: functional, Hepacivirus hominis
[10] = AUClast in mouse at 2 mg/kg, iv by UPLC-MS/MS analysis; type: ADME, organism-based; conditions: in vivo
Summary of the method: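 Overnight-fasted mice dosed iv once at 2 mg/kg. Vehicle was 2:2:96 (v/v) alcohol : Tween 80 : glucose injection diluted 2.5 times with 10% glucose injection. Plasma concentration measured by UPLC-MS/MS.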

[11] = tested on: Hepatitis C virus; assay: Antiviral activity against Hepatitis C virus subtype 1a H77 subgenomic replicon expressing NS5A Y93H mutant infected in human HuH7 cells assessed as reduction in viral replication incubated for 3 days by luciferase reporter gene assay; type: functional, organism-based, Hepacivirus hominis; conditions: subtype 1a H77, Huh-7, 72 h; summary of the method: as §2
[12] = Ratio of drug distribution in mouse liver to drug distribution in mouse plasma measured after 0.5 hrs by UPLC-MS/MS analysis; type: ADME, cell-free; summary of the method: as §1
[13] = Metabolic stability in human liver microsomes assessed as compound remaining at 1 uM incubated for 60 mins by UPLC-MS/MS analysis; type: ADME, Microsome; conditions: read-out: Stability
Summary of the method: (§4)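 Pooled mouse, rat or human liver microsomes (0.5 mg/mL) with 1 μM compound, 1 mM NADPH, 5 mM MgCl₂ and 100 mM potassium phosphate pH 7.4. Pre-incubated 5 min at 37 °C, started with NADPH, then run 60 min at 37 °C. Quenched with ice-cold acetonitrile containing internal standard; parent remaining measured by UPLC-MS/MS.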

[14] = Metabolic stability in rat liver microsomes assessed as compound remaining at 1 uM incubated for 60 mins by UPLC-MS/MS analysis; type: ADME, Microsome; conditions: read-out: Stability; summary of the method: as §4
[15] = tested on: Hepatitis C virus; assay: Antiviral activity against Hepatitis C virus subtype 2a subgenomic replicon expressing NS5A infected in human HuH7 cells assessed as reduction in viral replication incubated for 3 days by luciferase reporter gene assay; type: functional, organism-based, Hepacivirus hominis; conditions: Huh-7, 72 h
[16] = Ratio of drug distribution in rat liver to drug distribution in rat plasma measured after 0.5 hrs by UPLC-MS/MS analysis; type: ADME, cell-free; summary of the method: as §1
[17] = Toxicity in mouse assessed as effect on hematological parameters at 300 mg/kg, po administered for 14 days and measured on day 14; type: organism-based; conditions: in vivo, 336 h
Summary of the method: (§5)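 Mice randomised after acclimation into two groups of 5 males and 5 females. Compound at 300 mg/kg or vehicle alone given once daily by oral gavage for 14 days. Clinical signs observed daily. Body weight and food intake recorded on day 1, then twice weekly. Animals killed after the 14th dose.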

[18] = Ratio of drug distribution in mouse liver to drug distribution in mouse plasma measured after 3 hrs by UPLC-MS/MS analysis; type: ADME, cell-free; summary of the method: as §1
[19] = tested on: Hepatitis C virus; assay: Antiviral activity against Hepatitis C virus subtype 1a H77 subgenomic replicon expressing NS5A infected in human HuH7 cells assessed as reduction in viral replication incubated for 3 days by luciferase reporter gene assay; type: functional, organism-based, Hepacivirus hominis; conditions: subtype 1a H77, Huh-7, 72 h
Summary of the method: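 HCV replicon cell assay; inhibition of replication read as decrease in luciferase signal. Percent inhibition computed at each compound concentration; EC50 (pM) from nonlinear regression fit to a 4-parameter logistic equation. Values are means of triplicate wells, with each experiment run at least twice.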

[20] = Toxicity in mouse assessed as increase in cholesterol level at 300 mg/kg, po administered for 14 days and measured on day 14; type: organism-based; conditions: in vivo, 336 h; summary of the method: as §5
[21] = Toxicity in mouse assessed as reduction in body weight at 300 mg/kg, po administered for 14 days and measured on day 14; type: organism-based; conditions: in vivo, 336 h; summary of the method: as §5
[22] = tested on: Hepatitis C virus; assay: Resistance index, ratio of EC50 for Hepatitis C virus subtype 1a H77 subgenomic replicon expressing NS5A L31V mutant infected in human HuH7 cells to EC50 for Hepatitis C virus subtype 1a H77 subgenomic replicon expressing NS5A infected in human HuH7 cells; type: functional, Hepacivirus hominis
[23] = Drug distribution in mouse plasma at 10 mg/kg, po incubated for 0.5 hrs by UPLC-MS/MS analysis; type: ADME, organism-based; summary of the method: as §1
[24] = tested on: Hepatitis C virus; assay: Antiviral activity against Hepatitis C virus subtype 1a H77 subgenomic replicon expressing NS5A Q30E mutant infected in human HuH7 cells assessed as reduction in viral replication incubated for 3 days by luciferase reporter gene assay; type: functional, organism-based, Hepacivirus hominis; conditions: subtype 1a H77, Huh-7, 72 h; summary of the method: as §2
[25] = Toxicity in mouse assessed as abnormality on organs at 300 mg/kg, po administered for 14 days and measured on day 14; type: organism-based; conditions: in vivo, 336 h; summary of the method: as §5
[26] = Cmax in mouse at 10 mg/kg, po by UPLC-MS/MS analysis; type: ADME, organism-based; parameters: dose 10 mg/kg, route oral; conditions: in vivo; summary of the method: as §3
[27] = AUC (0 to 48 hrs) in dog at 5 mg/kg, po by UPLC-MS/MS analysis; type: ADME, organism-based, Canis lupus familiaris; parameters: time < 48 hr, dose 5 mg/kg, route oral; conditions: in vivo
[28] = tested on: Hepatitis C virus; assay: Resistance index, ratio of EC50 for Hepatitis C virus subtype 1a H77 subgenomic replicon expressing NS5A Y93N mutant infected in human HuH7 cells to EC50 for Hepatitis C virus subtype 1a H77 subgenomic replicon expressing NS5A infected in human HuH7 cells; type: functional, Hepacivirus hominis
[29] = Volume of distribution in mouse at 2 mg/kg, iv by UPLC-MS/MS analysis; type: ADME, organism-based; conditions: in vivo
Summary of the method: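 Mice fasted overnight, given a single 2 mg/kg iv dose. Vehicle was the oral formulation (2:2:96 alcohol:Tween 80:glucose injection) diluted 2.5-fold with 10% glucose injection. Plasma concentrations measured by UPLC-MS/MS.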

## COC(=O)N[C@H](C(=O)N1CCC[C@H]1C(=O)Nc1ccc([C@@H]2CC[C@@H](c3ccc(NC(=O)[C@@H]4CCCN4C(=O)[C@@H](NC(=O)OC)[C@@H](C)OC)cc3)N2c2cc(F)c(N3CC[Si](C)(C)CC3)c(F)c2)cc1)[C@@H](C)OC
[1]
  concentration at 0.5 h: 436 ng/g
[2]
  Kp at 3 h: 5.2
[3]
  concentration at 24 h: 625 ng/g
[4]
  pEC50: < 9.60
[5]
  CC50 at 72 h: > 50000 nM
[6]
  bioavailability: 7.2%
[7]
  pEC50: 11.42
[8]
  half-life: 8 h
[9]
  Ratio EC50: 1.9
[10]
  AUClast: 17863 ng/hr.ml
[11]
  pEC50: < 9.00
[12]
  Kp at 0.5 h: 8.8
[13]
  remaining at 1 h, 1 µM: 80.9%
[14]
  remaining at 1 h, 1 µM: 76.3%
[15]
  pEC50: 12.42
[16]
  Kp at 0.5 h: 2.7
[17]
  Activity: Non-Toxic
[18]
  Kp at 3 h: 24.6
[19]
  pEC50: 11.92
[20]
  Activity: Non-Toxic
[21]
  Activity: Non-Toxic
[22]
  Ratio EC50: 23
[23]
  concentration at 0.5 h: 160 ng/mL
[24]
  pEC50: 9.67
[25]
  Activity: Non-Toxic
[26]
  Cmax: 454 ng/mL
[27]
  AUC: 8020 ng·h/mL
[28]
  Ratio EC50: >203
[29]
  Vd: 1.56 L/kg
